The values that follow come from article PMC10558795 (Redox Biology, 2023).

The subject of one data set is global translation. The data set can be described thus: Protein synthesis assay. The data set is classed as cell-based, human. The note with it: KYSE70; PYR 10 μM, MIT 20 nM; CHX positive control. The method in brief: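 KYSE70 cells (37 °C, 5% CO₂) seeded at 2000 cells/well in 96-well plates; exposed to test compound or cycloheximide (positive control) in triplicate. Global translation measured with a commercial protein synthesis assay kit per manufacturer's protocol; cells imaged on a high-content imager.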

The next data set has as its target NRF2 (NRF2^Mut-KYSE180) (Homo sapiens, UniProt Q16236, D77V). The data set can be described thus: CHX chase analysis of NRF2 half-life in KYSE180 cells. The data set is classed as cell-based. The settings on record: PYR 10 μM, MIT 20 nM. In short, it runs like this: (§1)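 Cells were grown in RPMI1640 GlutaMAX with 10% FBS and 1% penicillin/streptomycin at 37 °C, 5% CO₂. They were pre-incubated 4 h with test compound, then given 200 μg/ml cycloheximide to block protein synthesis. Cells were harvested at set time points after cycloheximide. Total lysates were run on SDS-PAGE and blotted for NRF2 and GAPDH, and band densities were used to calculate NRF2 half-life.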

For data set [1], the system named is NRF2 expression in NRF2^WT-KYSE450 cells. Nature of the data set: NRF2 expression in KYSE450 cells. Format: cell-based, human. The method in brief: (§2)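 Nuclear and cytosolic fractions prepared with an extraction kit, or whole-cell lysates in RIPA buffer. Proteins separated by SDS-PAGE, transferred to nitrocellulose, blocked and probed with primary antibody overnight at 4 °C. Chemiluminescence detected on film and quantified by densitometry; band data as mean ± SD, Student's t-test.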

The test system of the next data set is adult wild-type mice. The data set can be described thus: Dose-finding experiment in adult wild-type mice. Format: in vivo, mouse. In short, it runs like this: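 Adult wild-type mice, n = 5 per group, dosed orally once daily for 4 weeks with test compound dissolved in N-methyl-2-pyrrolidone:PEG300 (1:9). Grooming, physical strength, movement and body weight tracked during dosing; blood collected for complete blood count, analysed by ANOVA.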

Data set [2] concerns NRF2 activity (NQO1-YFP signal, CDDO-activated). The data set can be described thus: High-throughput screen and dose response: NRF2 activity. The data set is classed as cell-based, human. The note with it: Homo sapiens, NCI-H1299, read-out: NRF2 inhibition (IC50, μM). In short, it runs like this:
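NQO1-YFP H1299 reporter cells (YFP in NQO1 intron 1, constitutive mCherry) were seeded 1000/well in 384-well plates and cultured overnight. Primary screen: 1 μM compound in 0.1% DMSO, one well each, with CDDO 200 nM and 0.1% DMSO controls. Retests used 10-point serial dilutions from 10 µM in triplicate, with brusatol control. Imaged at 0, 24, 48, 64 h (YFP = NRF2 activity, mCherry = viability); IC₅₀ by curve fit.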

A further data set has as its system STAT3. The data set can be described thus: pSTAT3 and STAT3 expression in KYSE70 cells. Format: cell-based, human. The note with it: up to 10 μM. In short, it runs like this:
as §2

The subject of another data set is KYSE70 cells. The data set can be described thus: High-content cytotoxicity screen. Format: cell-based, human. The note with it: Homo sapiens, KYSE-70, 72 h, read-out: Cell proliferation (IC50, μM). The method in brief: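 Cells were seeded at 1200/well in 384-well plates and cultured overnight. Test compound was added at […] serial dilution from 10 µM, in triplicate, for 3 days. Controls were 0.1% DMSO (negative), 30 µM benzethonium chloride and 0.1% Triton X-100 added just before staining (positive). Cells were stained with 0.5 µg/ml Hoechst and 100 nM YOYO1, four 4× images per well. Normalized total-cell and dead-cell percentages were fitted for IC₅₀.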

Data set [3] is described as follows: Pharmacokinetics of PYR in mice, i.p. The data set is classed as in vivo. The settings on record: 30 mg/kg/day; extrapolated from literature Cmax.
Data set [4] concerns human NRF2 target genes in KYSE70 cells. The data set can be described thus: RNAseq of KYSE70 cells. Format: cell-based. The note with it: PYR 10 μM for 72 h, MIT 20 nM for 72 h. The method in brief:
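Total RNA from treated and control cells made into Illumina libraries and sequenced (150 bp). Reads aligned to hg38 with RefSeq annotation and counted per gene; DEGs called by fold-change cut-off and corrected p-values. Gene set enrichment analysis performed; overall NRF2 target-gene mRNA level calculated on natural log scale.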

The test system of data set [5] is Sox2CreER;LSL-Nrf2^E79Q/+ mice. The data set can be described thus: Therapeutic effect on the NRF2^high esophageal phenotype in Sox2CreER. Format: in vivo, mouse. The method in brief: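 Sox2CreER;LSL-Nrf2^E79Q/+ mice induced with tamoxifen (75 mg/kg/day i.p., 5 days), then given oral test compound in N-methyl-2-pyrrolidone:PEG300 (1:9). Part of forestomach resected at Week 1; rest of forestomach and esophageal epithelium taken at Week 3 sacrifice, with BrdU 50 mg/kg i.p. 2 h before. Analysis by Western blotting, H&E, and IHC (DAB, no-primary-antibody controls).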

Data set [6] addresses NRF2 ubiquitination (KYSE70) (Homo sapiens, UniProt Q16236, W24C). Nature of the data set: NRF2-IP and ubiquitin western blotting in KYSE70 cells. The data set is classed as cell-based. The note with it: NRF2^Mut-KYSE70; PYR 10 μM, MIT 20 nM; presence or absence of MG132. The method in brief: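 Cells treated with test compound, then with or without MG132 (10 μM), lysed in RIPA buffer. Lysate precleared on protein G agarose 1 h at 4 °C, then incubated with 1 μg anti-NRF2 antibody overnight at 4 °C with rotation. Immunocomplexes captured on protein G agarose 1.5 h at 4 °C, washed, boiled in 2X SDS loading buffer at 95 °C for 5 min, and immunoblotted for ubiquitin.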
A general note: A western blot detects proteins with antibodies after separation by electrophoresis.

Data set [7] relates to NFE2L2 mRNA and NRF2 target genes. The data set can be described thus: qPCR of NFE2L2 mRNA and NRF2 target genes. The data set is classed as cell-based, human. The method in brief:
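Gene expression quantified by real-time PCR using gene-specific primers and TaqMan probes on a 96-well real-time PCR system.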
(In general: Quantitative PCR measures a nucleic acid by following its amplification.)

The target of another data set is DHFR (Homo sapiens, UniProt P00374). Nature of the data set: DHFR activity assay kit. The data set is classed as biochemical. The settings on record: KYSE70 cells. The method in brief:
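Kit-based DHFR enzymatic assay followed by the decrease in A340nm over time; methotrexate 1 μM as reference DHFR inhibitor.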

A further data set has as its target NRF2 (NRF2^WT-KYSE450) (Homo sapiens, UniProt Q16236). Nature of the data set: CHX chase analysis of NRF2 half-life in KYSE450 cells. Format: cell-based. The note with it: PYR 10 μM, MIT 20 nM. The method in brief:
as §1

In data set [8] the test system is NRF2 expression in Nrf2^WT MEEC. Nature of the data set: NRF2 expression in mouse esophageal epithelial cells. Format: cell-based. The method in brief: as §2
For a further data set, the target named is NRF2-ARE binding (Homo sapiens, UniProt Q16236, W24C). The data set can be described thus: ELISA-based TransAM NRF2-ARE binding assay with KYSE70 nuclear extracts. The method in brief: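 TransAM ELISA: nuclear extract from untreated KYSE70 cells (20 μg/well) added to wells containing ARE oligonucleotide. Test compound, competitor or mutated competitor added, then 1 h incubation with mild agitation and washing. Anti-NRF2 antibody 1 h, then HRP-conjugated secondary antibody and substrate; A450nm read.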
Chain of NRF2-ARE binding (Q16236 whole entry W24C): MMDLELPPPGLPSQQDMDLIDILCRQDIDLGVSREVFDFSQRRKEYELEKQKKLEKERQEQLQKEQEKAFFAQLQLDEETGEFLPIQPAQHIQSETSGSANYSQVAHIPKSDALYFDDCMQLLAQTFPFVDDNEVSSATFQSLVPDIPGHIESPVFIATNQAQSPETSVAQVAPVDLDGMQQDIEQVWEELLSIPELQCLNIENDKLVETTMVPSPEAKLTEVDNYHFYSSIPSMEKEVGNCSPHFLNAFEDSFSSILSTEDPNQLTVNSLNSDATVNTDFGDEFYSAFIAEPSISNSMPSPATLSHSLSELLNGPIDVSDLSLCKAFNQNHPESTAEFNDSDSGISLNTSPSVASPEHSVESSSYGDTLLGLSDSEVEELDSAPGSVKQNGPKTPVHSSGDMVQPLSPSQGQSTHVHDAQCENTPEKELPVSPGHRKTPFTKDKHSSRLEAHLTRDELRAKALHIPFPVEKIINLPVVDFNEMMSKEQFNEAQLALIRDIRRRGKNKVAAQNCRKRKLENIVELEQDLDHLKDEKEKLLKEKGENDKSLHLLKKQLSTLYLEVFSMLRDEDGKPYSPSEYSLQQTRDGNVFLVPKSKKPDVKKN
Background: ELISA stands for enzyme-linked immunosorbent assay.

[9] abbreviates: PYR given after tamoxifen induction.

Chain of NRF2 (NRF2^WT-KYSE450) (Q16236 whole entry): as the sequence (Q16236 whole entry W24C) above, with C24W counted along it
Chain of DHFR (P00374 whole entry): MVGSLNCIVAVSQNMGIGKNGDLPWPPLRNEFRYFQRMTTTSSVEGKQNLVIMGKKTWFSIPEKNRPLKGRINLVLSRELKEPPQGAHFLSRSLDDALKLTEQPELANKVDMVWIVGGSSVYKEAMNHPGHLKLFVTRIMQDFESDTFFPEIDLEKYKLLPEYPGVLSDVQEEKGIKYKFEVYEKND
Chain of NRF2 ubiquitination (KYSE70) (Q16236 whole entry W24C): as the sequence (Q16236 whole entry W24C) above
Chain of NRF2 (NRF2^Mut-KYSE180) (Q16236 whole entry D77V): as the sequence (Q16236 whole entry W24C) above, with C24W, D77V counted along it

On to `CCc1nc(N)nc(N)c1-c1ccc(Cl)cc1` [PYR, Pyrimethamine], for which the Global translation entry in the data set on global translation is given as “Neither PYR (10 μM) nor MIT (20 nM) inhibited global translation”. Also, the “Effect on NRF2 half-life” value is recorded as “shortened NRF2 half-life” at NRF2 (NRF2^Mut-KYSE180) and “not changed” at NRF2 (NRF2^WT-KYSE450). For the same compound, the NRF2 expression entry in data set [1] and in [8] was “upregulated NRF2 expression” each time. Also, the “Myelosuppression (complete blood count)” value in the data set on adult wild-type mice (30 mg/kg/day) was “not myelosuppressive”; in the data set on adult wild-type mice (60 mg/kg/day, p.o., 4 weeks) it was “resulted in myelosuppression including leukopenia and lymphopenia”. Besides, the “Impact on body weight and general health” value in the data set with adult wild-type mice (15, 30 and 60 mg/kg/day, p.o., 4 weeks) was “did not observe any negative impact”. Moreover, the IC50 in [2] was 0.23 µM; with KYSE70 cells, more than 10 µM. The “pSTAT3 and STAT3 expression” value with STAT3 is listed as “did not significantly inhibit”. Moreover, the “Concentration expected in mouse tissues” value in data set [3] was approximately 10 µM. Also, the “Overall mRNA expression level of human NRF2 target genes” value in [4] is “significantly reduced”. In addition, in data set [5] (30 mg/kg/day, p.o.), the “NRF2^high esophageal phenotype” value was “effectively inhibited”. Besides, the Toxicity result in [5] (30 mg/kg/day, p.o.) is given as “no observed toxicity”. For the same compound, the “Expression of NRF2 and its target genes (HMOX1 and AKR1C3) in the esophageal epithelium” value in data set [5] (setting [9]) is on record as “significantly inhibited the expression”. Also, the “NQO1, GCLC and GCLM expression in the esophageal epithelium” value in data set [5] (setting [9]) is “inhibited, yet without statistical significance”. Further, the “NRF2 expression in the forestomach” value in data set [5] (setting [9]) is “significantly inhibited”. For the same compound, the NRF2 ubiquitination result in data set [6] is recorded as “promoted NRF2 ubiquitination”. Besides, the “NFE2L2 mRNA and NRF2 target genes (AKR1B10, AKR1C2, AKR1C3, PGD, SLC7A11, TKT) by qPCR” value in data set [7] was “downregulation”. The “Concentration from which DHFR activity is significantly inhibited” value on DHFR is not below 5 µM. In addition, on NRF2-ARE binding, the NRF2-ARE binding activity result is given as “did not observe any changes”.
